# Measurements as given in ChEMBL document CHEMBL4689842, “EUbOPEN Chemogenomics Library wave 1” (2021).
# Legend:
# Type in all cases: toxicity, cell-based
# Fibroblast [1] = assay: Multiplex assay against human fibroblast
# Method in brief: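 Hoechst33342, BioTracker Green Microtubule Cytoskeleton Dye, MitoTracker Red and Annexin V Alexa Fluor 680 were added to live cells at seeding, and imaging on a CQ1 microscope at 37°C and 5% CO2 followed compound addition. Gating by CellPathfinder machine learning separated cells into Hoechst high-intensity objects or normal cells, then normal cells into healthy, pyknosed or fragmented nuclei, then pyknosed cells into mitotic or apoptotic. Per cents of healthy-nucleus cells are reported for the tubulin, mitochondrial-mass and membrane-permeability phenotypes.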
# HEK-293T = assay: Incucyte cell viability with HEK293T; details: human, 10 µM, compound concentration 10 uM; also: filed as whole numbers so only -1 and 0 and 1 occur
# Fibroblast [2] = assay: Incucyte cell viability with human fibroblast; details: 10 µM, compound concentration 10 uM; also: filed as whole numbers so only -1 and 0 and 1 occur
# U2OS = assay: Incucyte cell viability with U2OS; details: human, 10 µM, compound concentration 10 uM; also: filed as whole numbers so only -1 and 0 and 1 occur
# [3] = 12 h, 1 µM, compound concentration 1 uM, replicate 1
# [4] = 12 h, 1 µM, compound concentration 1 uM, replicate 2
# [5] = 12 h, 10 µM, compound concentration 10 uM, replicate 1
# [6] = 12 h, 10 µM, compound concentration 10 uM, replicate 2
# [7] = 24 h, 1 µM, compound concentration 1 uM, replicate 1
# [8] = 24 h, 1 µM, compound concentration 1 uM, replicate 2
# [9] = 24 h, 10 µM, compound concentration 10 uM, replicate 1
# [10] = 24 h, 10 µM, compound concentration 10 uM, replicate 2
# [11] = 48 h, 1 µM, compound concentration 1 uM, replicate 1
# [12] = 48 h, 1 µM, compound concentration 1 uM, replicate 2
# [13] = 48 h, 10 µM, compound concentration 10 uM, replicate 1
# [14] = 48 h, 10 µM, compound concentration 10 uM, replicate 2
# [15] = 0 h, replicate number 1, timepoint 0 hours
# [16] = 12 h, replicate number 1, timepoint 12 hours
# [17] = 18 h, replicate number 1, timepoint 18 hours
# [18] = 24 h, replicate number 1, timepoint 24 hours
# [19] = 6 h, replicate number 2, timepoint 6 hours
smiles,measurement,setting,value
CCc1cc2c(cc1CC)CC(NC[C@H](O)c1ccc(O)c3[nH]c(=O)ccc13)C2 [INDACATEROL],Population Apoptotic (%),Fibroblast [1]; [3],57%
same,Population Fragmented Nuclei (%),Fibroblast [1]; [3],22%
same,Population Healthy Nuclei (%),Fibroblast [1]; [3],53%
same,Population Hoechst High Intensity Objects (%),Fibroblast [1]; [3],9%
same,Population Membrane Permeable-Phenotype (%),Fibroblast [1]; [3],21%
same,Population Mitochondria Different-Phenotype (%),Fibroblast [1]; [3],10%
same,Population Mitotic Cells (%),Fibroblast [1]; [3],42%
same,Population Normal (%),Fibroblast [1]; [3],90%
same,Population Pyknosed Nuclei (%),Fibroblast [1]; [3],23%
same,Population Tubulin-Different-Phenotype (%),Fibroblast [1]; [3],35%
same,Total Cell Count,Fibroblast [1]; [3],187
same,Population Apoptotic (%),Fibroblast [1]; [4],33%
same,Population Fragmented Nuclei (%),Fibroblast [1]; [4],3%
same,Population Healthy Nuclei (%),Fibroblast [1]; [4],92%
same,Population Hoechst High Intensity Objects (%),Fibroblast [1]; [4],7%
same,Population Membrane Permeable-Phenotype (%),Fibroblast [1]; [4],1%
same,Population Mitochondria Different-Phenotype (%),Fibroblast [1]; [4],11%
same,Population Mitotic Cells (%),Fibroblast [1]; [4],66%
same,Population Normal (%),Fibroblast [1]; [4],92%
same,Population Pyknosed Nuclei (%),Fibroblast [1]; [4],4%
same,Population Tubulin-Different-Phenotype (%),Fibroblast [1]; [4],14%
same,Total Cell Count,Fibroblast [1]; [4],71
same,Population Apoptotic (%),Fibroblast [1]; [5],71%
same,Population Fragmented Nuclei (%),Fibroblast [1]; [5],35%
same,Population Healthy Nuclei (%),Fibroblast [1]; [5],45%
same,Population Hoechst High Intensity Objects (%),Fibroblast [1]; [5],22%
same,Population Membrane Permeable-Phenotype (%),Fibroblast [1]; [5],1%
same,Population Mitochondria Different-Phenotype (%),Fibroblast [1]; [5],43%
same,Population Mitotic Cells (%),Fibroblast [1]; [5],28%
same,Population Normal (%),Fibroblast [1]; [5],77%
same,Population Pyknosed Nuclei (%),Fibroblast [1]; [5],19%
same,Population Tubulin-Different-Phenotype (%),Fibroblast [1]; [5],74%
same,Total Cell Count,Fibroblast [1]; [5],230
same,Population Apoptotic (%),Fibroblast [1]; [6],68%
same,Population Fragmented Nuclei (%),Fibroblast [1]; [6],15%
same,Population Healthy Nuclei (%),Fibroblast [1]; [6],64%
same,Population Hoechst High Intensity Objects (%),Fibroblast [1]; [6],6%
same,Population Membrane Permeable-Phenotype (%),Fibroblast [1]; [6],23%
same,Population Mitochondria Different-Phenotype (%),Fibroblast [1]; [6],98%
same,Population Mitotic Cells (%),Fibroblast [1]; [6],31%
same,Population Normal (%),Fibroblast [1]; [6],93%
same,Population Tubulin-Different-Phenotype (%),Fibroblast [1]; [6],88%
same,Total Cell Count,Fibroblast [1]; [6],71
same,Population Apoptotic (%),Fibroblast [1]; [7],69%
same,Population Fragmented Nuclei (%),Fibroblast [1]; [7],23%
same,Population Healthy Nuclei (%),Fibroblast [1]; [7],62%
same,Population Hoechst High Intensity Objects (%),Fibroblast [1]; [7],10%
same,Population Membrane Permeable-Phenotype (%),Fibroblast [1]; [7],18%
same,Population Mitochondria Different-Phenotype (%),Fibroblast [1]; [7],5%
same,Population Mitotic Cells (%),Fibroblast [1]; [7],30%
same,Population Normal (%),Fibroblast [1]; [7],89%
same,Population Pyknosed Nuclei (%),Fibroblast [1]; [7],13%
same,Population Tubulin-Different-Phenotype (%),Fibroblast [1]; [7],36%
same,Total Cell Count,Fibroblast [1]; [7],184
same,Population Apoptotic (%),Fibroblast [1]; [8],14%
same,Population Fragmented Nuclei (%),Fibroblast [1]; [8],4%
same,Population Healthy Nuclei (%),Fibroblast [1]; [8],86%
same,Population Hoechst High Intensity Objects (%),Fibroblast [1]; [8],3%
same,Population Membrane Permeable-Phenotype (%),Fibroblast [1]; [8],0%
same,Population Mitochondria Different-Phenotype (%),Fibroblast [1]; [8],10%
same,Population Mitotic Cells (%),Fibroblast [1]; [8],85%
same,Population Normal (%),Fibroblast [1]; [8],96%
same,Population Pyknosed Nuclei (%),Fibroblast [1]; [8],9%
same,Population Tubulin-Different-Phenotype (%),Fibroblast [1]; [8],12%
same,Total Cell Count,Fibroblast [1]; [8],73
same,Population Apoptotic (%),Fibroblast [1]; [9],71%
same,Population Fragmented Nuclei (%),Fibroblast [1]; [9],30%
same,Population Healthy Nuclei (%),Fibroblast [1]; [9],49%
same,Population Hoechst High Intensity Objects (%),Fibroblast [1]; [9],33%
same,Population Membrane Permeable-Phenotype (%),Fibroblast [1]; [9],5%
same,Population Mitochondria Different-Phenotype (%),Fibroblast [1]; [9],55%
same,Population Mitotic Cells (%),Fibroblast [1]; [9],28%
same,Population Normal (%),Fibroblast [1]; [9],66%
same,Population Pyknosed Nuclei (%),Fibroblast [1]; [9],19%
same,Population Tubulin-Different-Phenotype (%),Fibroblast [1]; [9],77%
same,Total Cell Count,Fibroblast [1]; [9],243
same,Population Apoptotic (%),Fibroblast [1]; [10],89%
same,Population Fragmented Nuclei (%),Fibroblast [1]; [10],11%
same,Population Healthy Nuclei (%),Fibroblast [1]; [10],67%
same,Population Hoechst High Intensity Objects (%),Fibroblast [1]; [10],6%
same,Population Membrane Permeable-Phenotype (%),Fibroblast [1]; [10],59%
same,Population Mitochondria Different-Phenotype (%),Fibroblast [1]; [10],100%
same,Population Mitotic Cells (%),Fibroblast [1]; [10],10%
same,Population Normal (%),Fibroblast [1]; [10],93%
same,Population Pyknosed Nuclei (%),Fibroblast [1]; [10],20%
same,Population Tubulin-Different-Phenotype (%),Fibroblast [1]; [10],86%
same,Total Cell Count,Fibroblast [1]; [10],78
same,Population Apoptotic (%),Fibroblast [1]; [11],30%
same,Population Fragmented Nuclei (%),Fibroblast [1]; [11],29%
same,Population Healthy Nuclei (%),Fibroblast [1]; [11],64%
same,Population Hoechst High Intensity Objects (%),Fibroblast [1]; [11],10%
same,Population Membrane Permeable-Phenotype (%),Fibroblast [1]; [11],20%
same,Population Mitochondria Different-Phenotype (%),Fibroblast [1]; [11],0%
same,Population Mitotic Cells (%),Fibroblast [1]; [11],69%
same,Population Normal (%),Fibroblast [1]; [11],89%
same,Population Pyknosed Nuclei (%),Fibroblast [1]; [11],6%
same,Population Tubulin-Different-Phenotype (%),Fibroblast [1]; [11],20%
same,Total Cell Count,Fibroblast [1]; [11],222
same,Population Apoptotic (%),Fibroblast [1]; [12],100%
same,Population Fragmented Nuclei (%),Fibroblast [1]; [12],37%
same,Population Healthy Nuclei (%),Fibroblast [1]; [12],60%
same,Population Hoechst High Intensity Objects (%),Fibroblast [1]; [12],15%
same,Population Membrane Permeable-Phenotype (%),Fibroblast [1]; [12],7%
same,Population Mitochondria Different-Phenotype (%),Fibroblast [1]; [12],4%
same,Population Mitotic Cells (%),Fibroblast [1]; [12],0%
same,Population Normal (%),Fibroblast [1]; [12],84%
same,Population Pyknosed Nuclei (%),Fibroblast [1]; [12],1%
same,Population Tubulin-Different-Phenotype (%),Fibroblast [1]; [12],35%
same,Total Cell Count,Fibroblast [1]; [12],82
same,Population Apoptotic (%),Fibroblast [1]; [13],70%
same,Population Fragmented Nuclei (%),Fibroblast [1]; [13],38%
same,Population Healthy Nuclei (%),Fibroblast [1]; [13],46%
same,Population Hoechst High Intensity Objects (%),Fibroblast [1]; [13],51%
same,Population Membrane Permeable-Phenotype (%),Fibroblast [1]; [13],1%
same,Population Mitochondria Different-Phenotype (%),Fibroblast [1]; [13],54%
same,Population Mitotic Cells (%),Fibroblast [1]; [13],29%
same,Population Normal (%),Fibroblast [1]; [13],48%
same,Population Pyknosed Nuclei (%),Fibroblast [1]; [13],14%
same,Population Tubulin-Different-Phenotype (%),Fibroblast [1]; [13],67%
same,Total Cell Count,Fibroblast [1]; [13],237
same,Population Apoptotic (%),Fibroblast [1]; [14],66%
same,Population Fragmented Nuclei (%),Fibroblast [1]; [14],52%
same,Population Healthy Nuclei (%),Fibroblast [1]; [14],44%
same,Population Hoechst High Intensity Objects (%),Fibroblast [1]; [14],37%
same,Population Membrane Permeable-Phenotype (%),Fibroblast [1]; [14],0%
same,Population Mitochondria Different-Phenotype (%),Fibroblast [1]; [14],28%
same,Population Mitotic Cells (%),Fibroblast [1]; [14],33%
same,Population Normal (%),Fibroblast [1]; [14],62%
same,Population Pyknosed Nuclei (%),Fibroblast [1]; [14],3%
same,Population Tubulin-Different-Phenotype (%),Fibroblast [1]; [14],61%
same,Total Cell Count,Fibroblast [1]; [14],465
same,Growth Rate,HEK-293T; [15],0
same,Growth Rate,"HEK-293T; 6 h, replicate number 1, timepoint 6 hours",0
same,Growth Rate,HEK-293T; [16],0
same,Growth Rate,HEK-293T; [17],0
same,Growth Rate,HEK-293T; [18],0
same,Growth Rate,Fibroblast [2]; [15],1
same,Growth Rate,Fibroblast [2]; [19],0
same,Growth Rate,Fibroblast [2]; [16],0
same,Growth Rate,Fibroblast [2]; [17],0
same,Growth Rate,Fibroblast [2]; [18],0
same,Growth Rate,U2OS; [15],1
same,Growth Rate,U2OS; [19],1
same,Growth Rate,U2OS; [16],1
same,Growth Rate,"U2OS; 12 h, replicate number 2, timepoint 12 hours",0
same,Growth Rate,U2OS; [17],0
same,Growth Rate,U2OS; [18],0
